According to PMC5111764 (Journal of Clinical Pharmacology, 2016):
Like-named read-outs stand apart in the source and are kept apart here.

What was measured:
[1] = format: in vivo; conditions: male, human, plasma, po
Summary of the method: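 In an alternating-panel design (panels A and B), each panel had 6 active and 2 placebo subjects. Single oral doses of 0.5–400 mg were given after an overnight fast, with at least 2 weeks of washout. Blood went into K2EDTA and was spun at 1000–1300g, 4–10°C, for 10 min, then stored at –20°C. Plasma was extracted liquid-liquid with a stable-isotope internal standard and assayed by LC/MS/MS with turbo ionspray (range 1.0–1000 ng/mL). Parameters came from individual concentration-time curves at actual sampling times.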

[2] = Study 1 panel C: effect of a high-fat breakfast on single-dose pharmacokinetics; format: in vivo, human; conditions: single dose 10 mg
Summary of the method: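 Panel C had 8 subjects, 6 on 10 mg test compound and 2 on placebo, in a 2-period fixed sequence. Dosing was fasted in period 1 and after a standard high-fat breakfast (55.6 g fat, 55 g carbohydrate, 31.1 g protein) in period 2. Washout was at least 2 weeks. Plasma was assayed by LC/MS/MS (LLOQ 1.0 ng/mL). Log-transformed parameters were compared fed/fasted as GMR with 90% CI.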

[3] = format: in vivo, human; conditions: for fe, fraction of dose excreted in urine: Day 15, 168-hour collection; for half-life / CL renal: male, human, oral; for half-life: plasma; for CL renal: urine and plasma
Summary of the method: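 Serial panels got 10, 25, 50 or 100 mg orally once weekly on days 1, 8 and 15, with 6 active and 2 placebo per panel. Plasma was assayed by LC/MS/MS (LLOQ 1.0 ng/mL). Urine was fortified with 0.2% Tween 20, protein-precipitated and assayed by LC/MS/MS (range 40.0–40,000 ng/mL). Ae is the sum of concentration × volume per interval, fe is Ae/dose and CLr is Ae/AUC. Accumulation is the day 15/day 1 GMR with 90% CI from a log-transformed mixed-effects model.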

plasma DPP-4 activity [4] = biological target: T1, plasma DPP-4 activity (Homo sapiens, UniProt P27487); test: Study 1: inhibition of plasma DPP-4 activity after single doses; format: in vivo
Summary of the method: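 Healthy subjects got single oral doses of 0.5–400 mg or placebo. Blood went into EDTA tubes and was spun at 1700g for 10 min at 4°C, then stored at –20°C or below. Plasma was incubated with glycyl-prolyl-paranitroanilide, and absorbance increase at 390 nm was read from 4 to 14 min (LOQ 0.6 mOD/min). Inhibition is the % change from the period-1 predose baseline. The 168-h values came from a linear mixed-effects model (treatment fixed, subject random).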

plasma DPP-4 activity [5] = biological target: T1, plasma DPP-4 activity; test: PK/PD Emax model of DPP-4 inhibition vs omarigliptin plasma concentration; format: in vivo
active GLP-1 = test: Study 2: weighted average augmentation; format: in vivo, human; conditions: healthy subjects (abstract)
Summary of the method: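 Once-weekly oral dosing ran days 1, 8 and 15 against placebo. On day 15, standard meals were given at 4 and 10 h post-dose, with the 4-h sample drawn before the meal. Plasma active GLP-1 (7-36 and 7-37 amides) was measured by electrochemiluminescent immunoassay. Capture was with an antibody to amino acid 7, and detection with antibodies to the C-terminal residues 36/37. WAA was taken through 2 h after each meal and analysed by ANOVA versus placebo.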

[6] = PK/QTc relationship: linear mixed-effects model of QTcF vs plasma concentration; format: in vivo, human; conditions: Cmax of 10 μM
Summary of the method: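 In study 1, single rising oral doses ran from 0.5 to 400 mg under fasting. ECGs came from 5-lead cardiac telemetry and 12-lead recordings, paired with PK sampling. The averaged triplicate QTcF at each time point (dependent) was matched to plasma drug concentration (independent). These were fitted by a linear mixed-effects model with slope and intercept, and the slope was tested against zero. Prolongation was predicted from the fitted slope.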

[7] = Safety and tolerability in healthy subjects; format: in vivo, human; conditions: single and multiple doses
Summary of the method: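 Healthy adults got single rising oral doses or 3 once-weekly oral doses, versus placebo. Physical exams, vital signs and 12-lead ECGs (QTc, PR) were done before dosing, after dosing and at the poststudy visit. So were labs (hematology, serum chemistry including transaminases, urinalysis). Glucometer readings were taken often over 24 h after each single dose or the last multiple dose. Adverse experiences were graded for intensity, duration, seriousness, outcome and drug relation.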

[8] = rats and dogs; cited from earlier work
plasma DPP-4 activity [9] = conditions: lean mice, 0.3 mg/kg dose; cited from earlier work
[10] = ref unpublished data; cited from earlier work
[11] = ref unpublished data; cited from earlier work; remark: listed apart in the source

T1 sequence (P27487 39-766): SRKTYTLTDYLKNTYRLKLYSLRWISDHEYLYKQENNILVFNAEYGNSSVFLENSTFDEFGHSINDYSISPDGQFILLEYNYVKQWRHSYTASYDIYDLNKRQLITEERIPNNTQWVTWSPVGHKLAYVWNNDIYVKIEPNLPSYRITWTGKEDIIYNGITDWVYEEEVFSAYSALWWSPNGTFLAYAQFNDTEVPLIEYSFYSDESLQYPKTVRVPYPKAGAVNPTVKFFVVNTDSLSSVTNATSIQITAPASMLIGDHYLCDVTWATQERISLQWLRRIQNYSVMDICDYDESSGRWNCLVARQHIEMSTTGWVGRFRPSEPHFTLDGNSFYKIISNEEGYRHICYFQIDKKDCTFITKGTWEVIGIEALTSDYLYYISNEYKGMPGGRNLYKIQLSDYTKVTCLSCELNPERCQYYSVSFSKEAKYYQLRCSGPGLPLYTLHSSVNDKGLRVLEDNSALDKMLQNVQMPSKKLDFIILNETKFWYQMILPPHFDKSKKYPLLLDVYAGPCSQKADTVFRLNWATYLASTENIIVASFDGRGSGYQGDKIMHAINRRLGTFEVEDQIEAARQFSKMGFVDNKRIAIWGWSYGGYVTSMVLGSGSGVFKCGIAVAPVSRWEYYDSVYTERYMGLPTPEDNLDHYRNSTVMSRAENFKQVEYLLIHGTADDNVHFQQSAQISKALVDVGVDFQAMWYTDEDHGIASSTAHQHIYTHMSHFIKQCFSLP

## CS(=O)(=O)n1cc2c(n1)CN([C@H]1CO[C@H](c3cc(F)ccc3F)[C@@H](N)C1)C2 [omarigliptin]
[1]
  Tmax: 0.75 to 4 h
[1]; 0.5 mg
  Cmax: 6.5 nM
  Tmax: 0.75 h
[1]; 1.5 mg
  AUC(0-inf): 1.7 µM·h
  Cmax: 20.7 nM
  Tmax: 1 h
[1]; 5 mg
  AUC(0-inf): 5.3 µM·h
  Cmax: 88.2 nM
  Tmax: 2 h
[1]; 12.5 mg
  AUC(0-inf): 12 µM·h
  Cmax: 219 nM
  Tmax: 4 h
[1]; 25 mg
  AUC(0-inf): 22.5 µM·h
  Cmax: 484 nM
  Tmax: 0.75 h
[1]; 50 mg
  AUC(0-inf): 41.6 µM·h
  Cmax: 904 nM
  Tmax: 1.5 h
[1]; 100 mg
  AUC(0-inf): 86.9 µM·h
  Cmax: 2210 nM
  Tmax: 0.75 h
[1]; 200 mg
  AUC(0-inf): 162 µM·h
  Cmax: 3850 nM
  Tmax: 1.5 h
[1]; 400 mg
  AUC(0-inf): 335 µM·h
  Cmax: 9290 nM
  Tmax: 1 h
[2]
  difference in overall absorption in the presence and absence of a high-fat breakfast: No difference
[3]; 10 mg once weekly
  fe, fraction of dose excreted in urine: 70.1 (14.1) %
[3]; 25 mg once weekly
  fe, fraction of dose excreted in urine: 57.5 (15.7) %
[3]; 50 mg once weekly
  fe, fraction of dose excreted in urine: 73.6 (4.3) %
[3]; 100 mg once weekly
  fe, fraction of dose excreted in urine: 72.2 (7.7) %
[3]; all treatments 10 to 100 mg once weekly
  steady state achieved following the second dosing: more than 80%
[3]; 10 mg
  half-life: 83.2 h
  CL renal: 33.3 mL/min
[3]; 25 mg
  half-life: 66.7 h
  CL renal: 26.7 mL/min
[3]; 50 mg
  half-life: 48.3 h
  CL renal: 31.7 mL/min
[3]; 100 mg
  half-life: 41.7 h
  CL renal: 35 mL/min
[3]
  CL renal: 26.7 to 35 mL/min
Plasma DPP-4 activity [4]; single dose 0.5 mg
  percentage inhibition of DPP-4 activity 168 hours postdose (point estimate): 32.2%
Plasma DPP-4 activity [4]; single dose 400 mg
  percentage inhibition of DPP-4 activity 168 hours postdose (point estimate): 96.7%
Plasma DPP-4 activity [5]; Emax model, single doses, SE 0.03
  Hill slope γ: 1.1
Plasma DPP-4 activity [5]; read-out: Emax, maximum inhibition of plasma DPP-4 activity
  Emax: 96.8%
Active GLP-1
  increase in weighted average postprandial active GLP-1: ~2 fold
[6]
  margin to the clinical dose of 25 mg: ~20 fold
[7]; healthy adults
  tolerability: generally well tolerated
[7]
  clinical or laboratory adverse experiences of hypoglycemia: no reports
  serious clinical or laboratory adverse experiences or discontinuation because of a clinical adverse experience: No subject
[8]
  bioavailability: nearly complete
Plasma DPP-4 activity [9]
  inhibition of plasma DPP-4 activity: ~85%
[10]
  solubility: high
[11]
  permeability: high
